Source: ChEMBL document CHEMBL1129036, “Bisindolylmaleimides linked to DNA minor groove binding lexitropsins: synthesis, inhibitory activity against topoisomerase I, and biological evaluation” (J Med Chem, 1996)
≈ marks a conversion by molar mass, not a printed value.

Experiments:
[1] = biological target: T1, DNA topoisomerase 1 (Homo sapiens) (UniProt P11387); experiment: Topoisomerase I […] was evaluated by Fluorescence assay using Ethidium Bromide after heat denaturation of pBR322 DNA at concentration 100 uM; settings: Escherichia coli
T1 sequence (whole entry): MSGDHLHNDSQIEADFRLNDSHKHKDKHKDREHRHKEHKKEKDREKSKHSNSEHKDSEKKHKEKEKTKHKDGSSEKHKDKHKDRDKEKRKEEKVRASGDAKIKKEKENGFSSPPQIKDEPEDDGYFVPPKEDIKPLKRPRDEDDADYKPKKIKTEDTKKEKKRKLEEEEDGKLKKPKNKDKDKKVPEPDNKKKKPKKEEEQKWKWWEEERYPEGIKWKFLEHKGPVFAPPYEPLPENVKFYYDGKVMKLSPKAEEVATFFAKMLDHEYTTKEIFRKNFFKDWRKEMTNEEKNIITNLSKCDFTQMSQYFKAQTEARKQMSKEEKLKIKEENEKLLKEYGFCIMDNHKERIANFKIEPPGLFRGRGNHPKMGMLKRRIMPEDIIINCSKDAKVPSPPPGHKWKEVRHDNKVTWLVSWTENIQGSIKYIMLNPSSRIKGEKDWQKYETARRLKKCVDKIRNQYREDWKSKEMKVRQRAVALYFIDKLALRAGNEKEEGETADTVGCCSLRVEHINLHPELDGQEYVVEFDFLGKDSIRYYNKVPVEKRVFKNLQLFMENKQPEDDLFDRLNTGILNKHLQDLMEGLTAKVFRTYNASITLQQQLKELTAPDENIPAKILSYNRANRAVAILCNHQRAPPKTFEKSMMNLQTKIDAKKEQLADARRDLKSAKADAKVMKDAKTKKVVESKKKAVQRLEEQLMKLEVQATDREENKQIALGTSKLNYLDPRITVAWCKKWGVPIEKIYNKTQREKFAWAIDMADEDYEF
Outline: (§1)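 0.25 µg pBR322 DNA incubated with ligand alone, no enzyme, 30 min at 37 °C. Ethidium bromide buffer added (0.5 µg/mL EtBr, 20 mM K₃PO₄, 0.5 mM EDTA, pH 12). Fluorescence measured at ex 525/em 600 nm before and after heat denaturation of DNA; percent change vs control.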

[2] = biological target: T1, DNA topoisomerase 1 (Homo sapiens); experiment: Topoisomerase I […] was evaluated by Fluorescence assay using Ethidium Bromide after heat denaturation of pBR322 DNA at concentration 250 uM; settings: Escherichia coli; outline: as §1
[3] = biological target: T1, DNA topoisomerase 1 (Homo sapiens); experiment: Topoisomerase I […] was evaluated by Fluorescence assay using Ethidium Bromide after heat denaturation of pBR322 DNA at concentration 25 uM; settings: Escherichia coli; at 25 µM
Outline: (§2)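 0.25 µg pBR322 DNA incubated with ligand for 30 min at 37 °C without topoisomerase I (DNA and compound only). Ethidium bromide buffer then added (0.5 µg/mL ethidium bromide, 20 mM K₃PO₄, 0.5 mM EDTA, pH 12). Fluorescence read at excitation 525 nm and emission 600 nm, before and after heat denaturation of the DNA. Reported as percent change from control.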

[4] = biological target: T1, DNA topoisomerase 1 (Homo sapiens); experiment: Topoisomerase I DNA relaxation activity was evaluated by Agarose Gel Electrophoresis test at concentration 100 uM; settings: Escherichia coli
Outline: (§3)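 Relaxation of 0.25 µg supercoiled pBR322 DNA by 0.5 unit topoisomerase I, 30 min at 37 °C with ligand (25–250 µM), final volume 10 µL. SDS-containing loading buffer added, further 30 min at 37 °C. Agarose gel run overnight, stained with ethidium bromide (0.5 µg/mL), photographed. Percent supercoiled DNA remaining by laser densitometry, scored in bands (<10% to 75–100%).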

[5] = biological target: T1, DNA topoisomerase 1 (Homo sapiens); experiment: Topoisomerase I DNA relaxation activity was evaluated by Agarose Gel Electrophoresis test at concentration 250 uM; settings: Escherichia coli; outline: as §3
[6] = biological target: T1, DNA topoisomerase 1 (Homo sapiens); experiment: Topoisomerase I DNA relaxation activity was evaluated by Agarose Gel Electrophoresis test at concentration 25 uM; settings: Escherichia coli; at 25 µM
Outline: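 0.25 µg supercoiled pBR322 DNA and 0.5 unit topoisomerase I incubated with ligand for 30 min at 37 °C (10 µL final). Equal volume loading buffer with SDS added, a further 30 min at 37 °C, agarose gel run overnight, ethidium bromide stained. Supercoiled DNA remaining quantified by laser densitometry of the photographed gel. Scored as % inhibition bands (<10% to 75-100%).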

[7] = biological target: T1, DNA topoisomerase 1 (Homo sapiens); experiment: Topoisomerase I DNA relaxation activity was evaluated by Agarose Gel Electrophoresis test at concentration 50 uM; settings: Escherichia coli; outline: as §3
[8] = biological target: T1, DNA topoisomerase 1 (Homo sapiens); experiment: Topoisomerase I DNA relaxation activity was evaluated by Fluorescence assay using Ethidium Bromide after heat denaturation of pBR322 DNA at concentration 100 uM; settings: Escherichia coli
Outline: (§4)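 0.25 µg pBR322 DNA with ligand plus topoisomerase I (0.5 unit), 30 min at 37 °C. Then ethidium bromide buffer added (0.5 µg/mL EtBr, 20 mM K₃PO₄, 0.5 mM EDTA, pH 12). Fluorescence read at ex 525/em 600 nm before and after heat denaturation of DNA; percent change vs control.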

[9] = biological target: T1, DNA topoisomerase 1 (Homo sapiens); experiment: Topoisomerase I DNA relaxation activity was evaluated by Fluorescence assay using Ethidium Bromide after heat denaturation of pBR322 DNA at concentration 25 uM; settings: Escherichia coli; at 25 µM
Outline: (§5)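 0.25 µg pBR322 DNA incubated with ligand and topoisomerase I (0.5 unit) for 30 min at 37 °C. Ethidium bromide buffer then added (0.5 µg/mL ethidium bromide, 20 mM K₃PO₄, 0.5 mM EDTA, pH 12). Fluorescence read at excitation 525 nm and emission 600 nm, before and after heat denaturation of the DNA. Reported as percent change from control.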

[10] = biological target: T1, DNA topoisomerase 1 (Homo sapiens); experiment: Topoisomerase I DNA relaxation activity was evaluated by Fluorescence assay using Ethidium Bromide after heat denaturation of pBR322 DNA at concentration 50 uM; settings: Escherichia coli; outline: as §4
[11] = biological target: T1, DNA topoisomerase 1 (Homo sapiens); experiment: Topoisomerase I DNA relaxation activity was evaluated by Fluorescence assay using Ethidium Bromide before heat denaturation of pBR322 DNA at concentration 100 uM; settings: Escherichia coli; outline: as §4
[12] = biological target: T1, DNA topoisomerase 1 (Homo sapiens); experiment: Topoisomerase I DNA relaxation activity was evaluated by Fluorescence assay using Ethidium Bromide before heat denaturation of pBR322 DNA at concentration 250 uM; settings: Escherichia coli; outline: as §4
[13] = biological target: T1, DNA topoisomerase 1 (Homo sapiens); experiment: Topoisomerase I DNA relaxation activity was evaluated by Fluorescence assay using Ethidium Bromide before heat denaturation of pBR322 DNA at concentration 25 uM; settings: Escherichia coli; at 25 µM; outline: as §5
[14] = biological target: T1, DNA topoisomerase 1 (Homo sapiens); experiment: Topoisomerase I DNA relaxation activity was evaluated by Fluorescence assay using Ethidium Bromide before heat denaturation of pBR322 DNA at concentration 50 uM; settings: Escherichia coli; outline: as §4
[15] = biological target: T1, DNA topoisomerase 1 (Homo sapiens); experiment: Topoisomerase I […] was evaluated by Fluorescence assay using Ethidium Bromide after heat denaturation of pBR322 DNA at concentration 50 uM; settings: Escherichia coli; outline: as §1
[16] = biological target: T1, DNA topoisomerase 1 (Homo sapiens); experiment: Topoisomerase I […] was evaluated by Fluorescence assay using Ethidium Bromide before heat denaturation of pBR322 DNA at concentration 100 uM; settings: Escherichia coli; outline: as §1
[17] = biological target: T1, DNA topoisomerase 1 (Homo sapiens); experiment: Topoisomerase I […] was evaluated by Fluorescence assay using Ethidium Bromide before heat denaturation of pBR322 DNA at concentration 250 uM; settings: Escherichia coli; outline: as §1
[18] = biological target: T1, DNA topoisomerase 1 (Homo sapiens); experiment: Topoisomerase I […] was evaluated by Fluorescence assay using Ethidium Bromide before heat denaturation of pBR322 DNA at concentration 25 uM; settings: Escherichia coli; at 25 µM; outline: as §2
[19] = biological target: T1, DNA topoisomerase 1 (Homo sapiens); experiment: Topoisomerase I […] was evaluated by Fluorescence assay using Ethidium Bromide before heat denaturation of pBR322 DNA at concentration 50 uM; settings: Escherichia coli; outline: as §1
[20] = biological target: T1, DNA topoisomerase 1 (Homo sapiens); experiment: Topoisomerase I DNA relaxation activity was evaluated by Fluorescence assay using Ethidium Bromide after heat denaturation of pBR322 DNA at concentration 250 uM; settings: Escherichia coli; outline: as §4
[21] = In vitro cytotoxicity against KB cancer cell line (ATCC CCL 17).; assay type: cell-based; settings: human, KB cancer cells (ATCC CCL 17); read-out: TD50 (the source's name)
Outline: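 KB cells grown in Eagle's MEM with 10% calf serum, 37 °C, humidified 5% CO₂. Seeded at 3 × 10³ cells/mL, cultured 24 h, then compound added in triplicate at several concentrations for 3 days. TD50 is the concentration giving 50% reduction in cell count; average of ≥3 determinations.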

[22] = biological target: T1, DNA topoisomerase 1 (Homo sapiens); settings: Escherichia coli; at 25 µM
[23] = biological target: T1, DNA topoisomerase 1 (Homo sapiens); settings: Escherichia coli; at 25 µM; remark: listed apart in the source

Compound | Change [1] [%] | Change [2] [%] | Change [3] [%] | inhibition [4] [%] | inhibition [5] [%] | inhibition [6] [%] | inhibition [7] [%] | Change [8] [%] | Change [9] [%] | Change [10] [%] | Change [11] [%] | Change [12] [%] | Change [14] [%] | Change [15] [%] | Change [16] [%] | Change [17] [%] | Change [18] [%] | Change [19] [%] | Change [20] [%] | CC50 [21] [µg/mL] | other results
COC(=O)c1cc(NC(=O)c2cc(NC(=O)Cn3cc(C4=C(c5c[nH]c6ccccc56)C(=O)NC4=O)c4ccccc43)cn2C)cn1C | 15 | 10 | 4 | 0 | 0 | 0 | 0 | 12 | 13 | 7 | 1 | 24 | 2 | 15 | 2 | 33 | 5 | 3 | 3 | 58 (≈ 90.1 µM) | Change [13]: 3%
COC(=O)c1cc(NC(=O)Cn2cc(C3=C(c4c[nH]c5ccccc45)C(=O)NC3=O)c3ccccc32)cn1C | 14 | 17 | 15 | 0 | 0 | 0 | 0 | 12 | – | 18 | 3 | 1 | 1 | 12 | 6 | 2 | 2 | 3 | 9 | 53.2 (≈ 102 µM) | Change [22]: 18%; Change [23]: 1%
COC(=O)c1cc(NC(=O)c2cc(NC(=O)c3cc(NC(=O)Cn4cc(C5=C(c6c[nH]c7ccccc67)C(=O)NC5=O)c5ccccc54)cn3C)cn2C)cn1C | 17 | 20 | 14 | 0 | 0 | 0 | 0 | 0 | 6 | 9 | 15 | 36 | 9 | 17 | 33 | 52 | 11 | 25 | 3 | 77.3 (≈ 101 µM) | Change [13]: 1%
CN(C)CCCNC(=O)c1cc(NC(=O)c2cc(NC(=O)Cn3cc(C4=C(c5c[nH]c6ccccc56)C(=O)NC4=O)c4ccccc43)cn2C)cn1C | 12 | 14 | 5 | 50 | 75 | < 10 | 25 | 15 | 3 | 4 | 18 | 14 | 10 | 3 | 21 | 32 | 2 | 14 | 9 | 92.3 (≈ 129 µM) | Change [13]: 7%
CN(C)CCCNC(=O)c1cc(NC(=O)c2cc(NC(=O)c3cc(NC(=O)Cn4cc(C5=C(c6c[nH]c7ccccc67)C(=O)NC5=O)c5ccccc54)cn3C)cn2C)cn1C | 13 | 4 | 6 | 75 | 100 | 25 | 50 | 15 | 3 | 7 | 20 | 14 | 15 | 15 | 24 | 28 | 28 | 26 | 13 | > 100 | Change [13]: 11%
CC[C@@]1(O)C(=O)OCc2c1cc1n(c2=O)Cc2cc3ccccc3nc2-1 [CAMPTOTHECIN] | – | – | – | – | – | – | – | 3 | – | 7 | 3 | – | 12 | – | – | – | – | – | – | 0.01 (≈ 0.0287 µM) | Change [22]: 7%; Change [23]: 6%
